# Screens deposited in PubChem BioAssay by Broad Institute.
# Many of the other results were omitted from the sample, so hits are more common in it than they were.
# GASC1 inh: blocks human GASC-1 (KDM4C) demethylase activity; Q9H3R0; GST-KDM4C 2-372, H3K9me3 peptide, LANCE TR-FRET; inhibition, % at 12.5 µM; 96,000 compounds, 0.15% hits;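 active = mean replicate inhibition above about 25%, with at least 55% of replicates also reaching it, limit read from the data, passing the limit was not always enough; inconclusive = only one of those two conditions met; inactive = neither condition met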
#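 Material: GST-tagged GASC-1 (JMJD2C) catalytic fragment, aa 2-372. Input: enzyme final amount 10 nM. Medium: HEPES buffer, pH 7.5, plus ascorbate. Reagent: H3K9me3 peptide substrate, Fe(II), 2-oxoglutarate. Doses: single dose. Times: reaction 30 min RT, detection step 1 h RT. Measured by: LANCE TR-FRET. Evaluation: Fall in 671/618 emission ratio as inhibition.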
# IDH1 R132H inh: blocks human IDH1 R132H reductase activity. O75874. diaphorase/resazurin fluorescence, 60 min. inhibition, % at 10 µM. 70,000 compounds, 0.18% hits; in the data active = inhibition above about 34%; inconclusive = no clear call, values can overlap the other calls; inactive = below about 11%;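 note: 0% = DMSO and 100% = no enzyme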
# Target sequence (O75874 whole entry R132H): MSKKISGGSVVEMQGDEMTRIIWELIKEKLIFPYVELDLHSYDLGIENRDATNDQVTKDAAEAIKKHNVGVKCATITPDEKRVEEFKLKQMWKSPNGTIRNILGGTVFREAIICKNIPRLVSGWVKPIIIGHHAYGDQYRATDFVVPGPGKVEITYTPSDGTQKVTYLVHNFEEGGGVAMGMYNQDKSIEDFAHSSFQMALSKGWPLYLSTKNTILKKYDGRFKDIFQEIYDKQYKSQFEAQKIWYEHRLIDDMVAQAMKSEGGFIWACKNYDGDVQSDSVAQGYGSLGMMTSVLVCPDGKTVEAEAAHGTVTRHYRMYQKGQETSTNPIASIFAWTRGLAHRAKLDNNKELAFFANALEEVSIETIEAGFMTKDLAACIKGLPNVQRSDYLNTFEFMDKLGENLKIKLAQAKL
# T cruzi growth-1: inhibitors of T. cruzi proliferation; T. cruzi beta-gal in NIH3T3, GalScreen luminescence, 90 h; inhibition, % at 8.34 µM; 77,000 compounds, 5.9% hits;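 active = mean inhibition above about 93%, with at least 55% of replicates each passing it, limit read from the data, passing the limit was not always enough; inconclusive = only one of those two conditions holds; inactive = neither condition holds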
# T cruzi growth-2: inhibitors of T. cruzi proliferation. shares compounds with T cruzi growth-1. T. cruzi beta-gal in NIH3T3, GalScreen luminescence, 90 h. inhibition, % at 8.35 µM. 5,600 compounds, 72% hits;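 active = mean replicate inhibition above about 95% and at least 55% of replicates individually reaching it, limit read from the data; inconclusive = only one of the two criteria is met; inactive = neither criterion is met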
# T cruzi growth-3: inhibitors of T. cruzi proliferation; shares compounds with T cruzi growth-1; T. cruzi beta-gal in NIH3T3, GalScreen luminescence, 90 h; inhibition, % at 2.09 µM; 5,600 compounds, 21% hits; AID 651740;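 active = mean inhibition above about 95%, with at least 55% of replicates also reaching it, limit read from the data; inconclusive = meets just one of the two conditions; inactive = meets neither condition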;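 note: plate controls were neutral control median for no effect and positive control median for full effect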
# 3T3 cytotox: kills mouse NIH/3T3 fibroblasts. shares compounds with T cruzi growth-1. NIH/3T3 viability, CellTiter-Glo ATP luminescence, 90 h. cytotoxicity (signal decrease), % at 8.35 µM. 5,600 compounds, 14% hits;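 active = mean signal decrease across replicates above about 35% based on untreated-well scatter, with enough replicates individually passing, limit read from the data; inconclusive = no rule stated though some were filed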;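 note: 0% = median of neutral control wells and 100% = median of positive control wells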
# NIH3T3 tox 2: cytotoxicity in mouse NIH/3T3 fibroblasts; shares compounds with T cruzi growth-1; NIH/3T3 viability, CellTiter-Glo ATP luminescence, 90 h; inhibition, % at 24.9 µM; 5,600 compounds, 56% hits; AID 651744;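 active = mean loss of cell viability signal at or above a set limit, and enough replicates individually reaching it; inconclusive = meets only the mean limit or only the replicate share; inactive = meets neither condition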;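 note: 0% = median of neutral control wells and 100% = median of positive control wells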
# The depositor's hits bear a star; ? = inconclusive; · = no result given.
SMILES,GASC1 inh,IDH1 R132H inh,T cruzi growth-1,T cruzi growth-2,T cruzi growth-3,3T3 cytotox,NIH3T3 tox 2
COc1ccc(S(=O)(=O)N(C)C[C@@H]2Oc3cc(C#CC4CC4)ccc3S(=O)(=O)N([C@@H](C)CO)C[C@H]2C)cc1,1,-2,112*,102*,77,53*,40*
COc1cccc(C#Cc2ccc3c(c2)[C@H]2[C@H](CCN2C(=O)c2ccccc2F)[C@H](CO)N3)c1,0,·,60,·,·,·,·
CO[C@@H]1CN(C)C(=O)c2cc(NC(=O)C3CC3)ccc2OC[C@@H](C)N(Cc2nccs2)C[C@H]1C,-1,0,·,·,·,·,·
COCCNC(=O)[C@@H]1[C@@H](CO)[C@@H]2Cn3c(ccc(-c4ccc(F)cc4)c3=O)[C@H]1N2C(=O)NC(C)C,6,·,20,·,·,·,·
CN(C)C(=O)c1cccc(-c2ccc([C@@H]3[C@H]4CN(Cc5cccnc5)CCCCN4[C@H]3CO)cc2)c1,3,·,53,·,·,·,·
C[C@@H]1CN([C@@H](C)CO)C(=O)c2cc(NS(=O)(=O)c3cccs3)ccc2O[C@@H](C)CCCCO[C@H]1CN(C)Cc1ccc(C(F)(F)F)cc1,0,·,95,·,·,·,·
C[C@@H]1CN([C@@H](C)CO)C(=O)c2cc(C3=CCCCC3)cnc2O[C@H]1CN(C)Cc1cccc(F)c1,-3,-1,115*,105*,26,14,105*
Cn1cc(/C=N/NC(=O)c2ccccn2)c2ccccc21,·,0,·,·,·,·,·
COc1cccc(S(=O)(=O)N2CCCCN3[C@H](C2)[C@@H](c2ccc(-c4cccnc4)cc2)[C@@H]3CO)c1,-3,·,114*,112*,84,23,51*
C[C@@H]1CN([C@H](C)CO)C(=O)c2cccc(NC(=O)NC3CCCCC3)c2O[C@@H]1CN(C)Cc1ccc(Oc2ccccc2)cc1,0,1,48,·,·,·,·
O=S(=O)(c1ccc(F)cc1)N1CCCCN2[C@H](CO)[C@@H](c3ccc(-c4ccccc4)cc3)[C@@H]2C1,-1,·,64,·,·,·,·
O=C(Cc1ccccc1)N1CC[C@@H]2[C@H]1c1cc(C#Cc3ccccc3)ccc1N[C@@H]2CO,-1,·,105*,89,61,-1,106*
C/C=C/c1ccc([C@@H]2[C@H](CO)N3CCCCN(C(=O)Nc4ccc(F)cc4)C[C@@H]23)cc1,8,·,59,·,·,·,·
C[C@H](CO)N1C[C@H](C)[C@@H](CN(C)Cc2ccc(C(=O)Nc3ccccc3N)cc2)OCc2cnnn2CCCC1=O,0,·,110*,106*,89,4,?
COc1cccc(NC(=O)N(C)C[C@@H]2Oc3ncc(C#Cc4ccc(F)cc4)cc3C(=O)N([C@H](C)CO)C[C@@H]2C)c1,-3,·,104*,98*,34,26,81*
N#C[C@H]1[C@H](c2ccc(C#CC3CC3)cc2)[C@@H](CO)N1S(=O)(=O)c1ccccc1,0,·,97*,100*,103*,3,13
OC[C@H]1[C@H](c2ccc(C#Cc3cccnc3)cc2)[C@H]2CN(Cc3ccccc3F)CCCCN21,2,·,110*,107*,79,16,103*
COc1cccc(-c2ccc3c(c2)[C@H]2[C@H](CCN2S(=O)(=O)C2=NC(C)C=N2)[C@@H](CO)N3C)c1 (some centres undefined),0,·,24,·,·,·,·
CC=Cc1ccc2n(c1=O)C[C@@H]1[C@@H](CO)[C@H](C(=O)NCc3ccccn3)[C@H]2N1CC1CC1 (mixture of isomers),1,·,60,·,·,·,·
COc1ccc(NC(=O)Nc2ccc3c(c2)C(=O)N([C@@H](C)CO)C[C@H](C)[C@@H](CN(C)S(=O)(=O)c2c(C)noc2C)OCCCC[C@H](C)O3)cc1,-4,3,107*,102*,-8,-12,-7
Cc1ccc(NC(=O)c2ccc(CSc3nnc(-c4ccc(NC(=O)c5ccccc5Cl)cc4)n3C)cc2)cc1,·,1,·,·,·,·,·
C[C@@H]1CN([C@H](C)CO)C(=O)c2cc(NS(=O)(=O)c3ccc(Cl)cc3)ccc2O[C@@H](C)CCCCO[C@H]1CN(C)C(=O)Nc1ccccc1,0,1,?,101*,28,-44,-23
C[C@@H]1CCCCO[C@@H](CN(C)Cc2ccc3c(c2)OCO3)[C@H](C)CN([C@@H](C)CO)C(=O)c2cc(NC(=O)Nc3ccc(F)cc3)ccc2O1,-1,7,110*,98*,60,31,92*
COc1ccccc1-c1cn(CC[C@@H]2CC[C@@H](NC(=O)c3cnccn3)[C@H](CO)O2)nn1,0,0,9,·,·,·,·
O=S(=O)(c1ccccc1F)N1CC[C@@H]2[C@H](CO)Nc3ccc(-c4ccccc4F)cc3[C@@H]21,1,·,45,·,·,·,·
SMILES,GASC1 inh,IDH1 R132H inh,T cruzi growth-1,T cruzi growth-2,T cruzi growth-3,3T3 cytotox,NIH3T3 tox 2
C[C@H](CO)N1C[C@H](C)[C@@H](CN(C)CC2CC2)OCCCC[C@H](C)Oc2ccc(NC(=O)Nc3ccc(C(F)(F)F)cc3)cc2C1=O,0,·,57,·,·,·,·
COc1cc(Br)c(/C=N/NC(=O)c2ccccn2)cc1OC,·,0,·,·,·,·,·
Cc1ccc(C(=O)CSc2ncnc3sc4c(c23)CCC4)cc1C,·,1,·,·,·,·,·
COCC#Cc1ccc([C@@H]2[C@@H](CO)N3CCCCN(Cc4cccnc4)C[C@H]23)cc1,0,·,-9,·,·,·,·
O=C(CN1C(=O)c2ccccc2C1=O)Oc1ccc(C(=O)Nc2ccccc2)cc1,·,1,·,·,·,·,·
C/C=C/c1cnc2c(c1)C(=O)N([C@@H](C)CO)C[C@@H](C)[C@H](CN(C)Cc1ccccc1F)O2,-2,-3,·,·,·,·,·
Cc1noc(C)c1NC(=O)Nc1ccc2c(c1)C(=O)N([C@H](C)CO)C[C@H](C)[C@H](CN(C)S(=O)(=O)c1ccc(Cl)cc1)OCCCC[C@H](C)O2,0,·,?,55,-43,-21,-30
CCCN(C)C[C@@H]1Oc2cc(C#CCC(C)C)ccc2S(=O)(=O)N([C@@H](C)CO)C[C@H]1C,-1,·,·,·,·,·,·
COCC(=O)N1[C@@H](C#N)[C@@H](c2ccc(C#CCC3CCCC3)cc2)[C@@H]1CO,-1,·,?,99*,90,17,103*
CN(c1cccc(NC(=O)Cc2ccccc2[N+](=O)[O-])c1)S(C)(=O)=O,·,-1,·,·,·,·,·
C[C@H](CO)N1C[C@H](C)[C@@H](CN(C)C(=O)Nc2ccccc2)OCc2ccccc2-c2ccccc2C1=O,-2,-1,54,·,·,·,·
